Measured values gathered from unrelated publications.
Compare with care: the assays were run in different laboratories.
Target: Tyrosine-protein kinase ABL2 (ABL2, Homo sapiens, UniProt P42684)

COc1ccc2oc(-c3ccc4nc(N)oc4c3)c/c(=N\c3ccccc3NC(=O)CCN)c2c1 gave a remaining binding of 101% (binding; 1 µM).
CCCCC(=O)Nc1ccc(-c2ccc3ncn(CCC)c(=O)c3c2)cn1 has a remaining binding of 100% (binding; competition with immobilised ligand; 0.5 µM).
With C#Cc1cc(-c2cc(Nc3nc(N[C@@H](C)c4ccc(F)cn4)ncc3Cl)n[nH]2)ccc1C=O the inhibition was 26.4% (enzyme activity; inhibitor; 0.2 µM).
For CC#CC(=O)N1CCC[C@H]1c1nc(-c2ccc(C(=O)Nc3ccccn3)cc2)c2c(N)nccn12, the inhibition was 10% (enzyme activity; inhibitor; 1 µM).
Cc1ccc(NC(=O)c2ccnc(C(F)(F)F)c2)cc1-c1cc(OCCO)nc(N2CCOCC2)c1 has a remaining binding of 99% (binding; competition with immobilised ligand; 1 µM).
With CO[C@@H]1[C@H](N(C)C(=O)c2ccccc2)C[C@H]2O[C@]1(C)n1c3ccccc3c3c4c(c5c6ccccc6n2c5c31)C(=O)NC4 the inhibition was 17% (enzyme activity; inhibitor; 1 µM).
For COc1ccc2[nH]c3c4[nH]c5ccc(OC)cc5c4c4c(c3c2c1)C(=O)NC4=O, the remaining binding was 82% (binding; competition with immobilised ligand; 1 µM).
For C1=C/COCc2cc(ccc2OCCN2CCCC2)Nc2nccc(n2)-c2cccc(c2)COC/1, the remaining binding was 74% (binding; 0.1 µM).
